# Measurements published in ChEMBL document CHEMBL2150886, “Synthesis of [3β-acetoxy-urs-12-en-28-oyl]-1-monoglyceride and investigation on its anti tumor effects against BGC-823” (Bioorg Med Chem, 2011).
# Assays:
# BGC-823 [1] = test: Cytotoxicity against human BGC823 cells by MTT assay; format: functional, cell-based
# Outline: (§1)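 Cells were grown in RPMI-1640 with 10% heat-inactivated FCS at 37 °C under 5% CO₂, seeded at 5 × 10³ per well and left 24 h. Compounds in DMSO were diluted in medium to 0.5% final DMSO; controls received 0.5% DMSO. Exposure was 24–72 h, followed by MTT for 4 h, formazan dissolved in DMSO, and A570. Six wells per sample; IC₅₀ taken at 50% inhibition; ≥3 repeats.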
# HepG2 = test: Cytotoxicity against human HepG2 cells incubated for 48 hrs by MTT assay; format: functional, cell-based; conditions: HepG2, 48 h; outline: as §1
# [2] = Cytotoxicity against human GES-1 cells incubated for 48 hrs by MTT assay; format: cell-based; conditions: GES1, 48 h; outline: as §1
# HT-29 = test: Cytotoxicity against human HT-29 cells incubated for 48 hrs by MTT assay; format: functional, cell-based; conditions: HT-29, 48 h; outline: as §1
# Mus musculus [3] = test: Toxicity in human BGC823 cells xenografted nude mouse assessed as body weight changes at 8 mg/kg, iv treated 4 times on day 1, 4, 7 and 10 post tumor implant (reference value: 20.54 +/- 1.45 grams); format: organism-based, BGC-823; set-up: dose 8 mg/kg, route intravenous; conditions: in vivo
# Mus musculus [4] = test: Toxicity in human BGC823 cells xenografted nude mouse assessed as body weight changes at 8 mg/kg, iv treated […] on day 1, 4, 7, 10, 13 and day 16 post tumor implant (reference value: 20.12 +/- 1.52 grams); format: organism-based, BGC-823; set-up: dose 8 mg/kg, route intravenous; conditions: in vivo
# BGC-823 [5] = test: Antitumor activity against human BGC823 cells xenografted in nude mouse assessed as reduction in tumor volume at 8 mg/kg, iv dosed 5 times; format: functional; set-up: scale not given: the % may be the effect or the level left
# Outline: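 Male nude mice (5 weeks, 18–22 g) inoculated subcutaneously with 1 × 10⁷ BGC-823 cells. At about 200 mm³ tumours, animals were randomised into four groups of eight. Each received 0.2 mL iv by tail vein; controls got 0.9% saline. Tumour volume was measured daily as 0.5 × length × width²; tumours were weighed at the end. Values are mean ± SD, n = 8.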
# Mus musculus [6] = test: Toxicity in human BGC823 cells xenografted nude mouse assessed as body weight changes at 8 mg/kg, iv treated 5 times on day 1, 4, 7, 10 and day 13 post tumor implant (reference value: 20.21 +/- 1.83 grams); format: organism-based, BGC-823; set-up: dose 8 mg/kg, route intravenous; conditions: in vivo
# Mus musculus [7] = test: Toxicity in human BGC823 cells xenografted nude mouse assessed as body weight changes at 8 mg/kg, iv treated 3 times on day 1, day 4 and day 7 post tumor implant (reference value: 20.79 +/- 1.29 grams); format: organism-based, BGC-823; set-up: dose 8 mg/kg, route intravenous; conditions: in vivo
# Mus musculus [8] = test: Toxicity in human BGC823 cells xenografted nude mouse assessed as body weight changes at 8 mg/kg, iv treated on day 1 post tumor implant (reference value: 19.69 +/- 1.21 grams); format: organism-based, BGC-823; set-up: dose 8 mg/kg, route intravenous; conditions: in vivo
# Mus musculus [9] = test: Toxicity in human BGC823 cells xenografted nude mouse assessed as body weight changes at 8 mg/kg, iv treated 2 times on day 1 and day 4 post tumor implant (reference value: 20.58 +/- 1.35 grams); format: organism-based, BGC-823; set-up: dose 8 mg/kg, route intravenous; conditions: in vivo
SMILES,IC50 (BGC-823 [1]) [µM],IC50 (HepG2) [µM],IC50 [2] [µM],IC50 (HT-29) [µM],Activity (Mus musculus [3]) [g],Activity (Mus musculus [4]) [g],Activity (BGC-823 [5]) [%],Activity (Mus musculus [6]) [g],Activity (Mus musculus [7]) [g],Activity (Mus musculus [8]) [g],Activity (Mus musculus [9]) [g]
C[C@H]1[C@H](C)CC[C@]2(C(=O)OCC(O)CO)CC[C@]3(C)C(=CC[C@@H]4[C@@]5(C)CC[C@H](O)C(C)(C)[C@@H]5CC[C@]43C)[C@H]12 (some centres undefined),20.5,44.2,154,,,,,,,,
CC(=O)O[C@H]1CC[C@]2(C)[C@H]3CC=C4[C@@H]5[C@@H](C)[C@H](C)CC[C@]5(C(=O)O)CC[C@@]4(C)[C@]3(C)CC[C@H]2C1(C)C [O-ACETYLURSOLIC ACID],19.4,37.7,92.9,23.9,,,,,,,
CC(=O)O[C@H]1CC[C@]2(C)[C@H]3CC=C4[C@@H]5[C@@H](C)[C@H](C)CC[C@]5(C(=O)OCCO)CC[C@@]4(C)[C@]3(C)CC[C@H]2C1(C)C,17.2,29.8,137,23.6,,,,,,,
CC(=O)O[C@H]1C(=O)[C@@]2(C)[C@H]([C@H](OC(=O)c3ccccc3)[C@]3(O)C[C@H](OC(=O)[C@H](O)[C@@H](NC(=O)c4ccccc4)c4ccccc4)C(C)=C1C3(C)C)[C@]1(OC(C)=O)CO[C@@H]1C[C@@H]2O [PACLITAXEL],33.1,,106,< 10,20.13,20.25,15.2,20.17,19.7,18.76,19.72
C[C@H]1[C@H](C)CC[C@]2(C(=O)O)CC[C@]3(C)C(=CC[C@@H]4[C@@]5(C)CC[C@H](O)C(C)(C)[C@@H]5CC[C@]43C)[C@H]12 [URSOLIC ACID],23,,93.8,26.3,,,,,,,
